≈ marks a conversion by molar mass, not a printed value.
Experiments:
CCRF-CEM = assay: Cellular toxic effect was determined in CEM cells; format: functional, cell-based; conditions: Homo sapiens
Adenosine deaminase = biological target: T1, Adenosine deaminase (Bos taurus, UniProt P56658); assay: Inhibitory activity against adenosine deaminase
T1 sequence (P56658 whole entry): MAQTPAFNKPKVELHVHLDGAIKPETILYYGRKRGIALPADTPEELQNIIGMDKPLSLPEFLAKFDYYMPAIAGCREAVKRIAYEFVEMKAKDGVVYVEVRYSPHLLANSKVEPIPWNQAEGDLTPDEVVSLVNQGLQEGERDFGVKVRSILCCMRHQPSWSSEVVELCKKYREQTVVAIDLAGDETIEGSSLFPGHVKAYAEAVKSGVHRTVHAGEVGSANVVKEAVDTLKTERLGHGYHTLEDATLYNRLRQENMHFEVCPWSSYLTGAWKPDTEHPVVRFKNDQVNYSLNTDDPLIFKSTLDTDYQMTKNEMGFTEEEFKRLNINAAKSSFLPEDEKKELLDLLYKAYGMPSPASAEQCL
Procedure, shortened: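 Calf mucosal adenosine deaminase. Ki determined by the Kaplan method, with ara-A as substrate and the test compound added to the substrate solutions.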

[1] = test system: Human immunodeficiency virus 2; assay: Inhibition of cytopathogenicity against human HIV-2(LAV-2) in MT-4 cells; format: functional, organism-based; conditions: Human immunodeficiency virus 2, MT4
[2] = Inhibitory effects on HSV-1 induced mortality in NMRI mice upon (ip) administration at a dose of 100 mk/kg/day; format: functional, Human alphaherpesvirus 1
Procedure, shortened: (§1)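 Two-week-old NMRI mice (~7 g, 15-20 per group) were infected ip with 4 × 10⁴ units HSV-1 (KOS). Compound was given ip once daily for 6 consecutive days starting 4 h postinfection; controls received saline. Mean day of symptom onset and of death were recorded, with % symptom-free and % surviving at day 21, when the experiment ended.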

[3] = Inhibitory effects on HSV-1 induced mortality in NMRI mice upon (ip) administration at a dose of 150 mk/kg/day; format: functional, Human alphaherpesvirus 1; procedure, shortened: as §1
[4] = test system: Human immunodeficiency virus 1; assay: Inhibition of cytopathogenicity against human HIV-1(IIIB) in MT-4 cells; format: functional, organism-based; conditions: Human immunodeficiency virus 1, MT4
[5] = test system: Moloney murine sarcoma virus; assay: Inhibition of virus-induced cytopathogenicity against moloney murine sarcoma virus(MSV)in CEM cells in cell protection assay; format: functional, organism-based; conditions: CCRF-CEM
Procedure, shortened: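 Cell-protection assay with Moloney murine sarcoma virus in CEM cells; inhibition of virus-induced cytopathogenicity measured and IC50 derived by linear regression from the average of duplicate determinations.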

[6] = Inhibitory effects on HSV-1 induced mortality in NMRI mice upon (ip) administration at a dose of 250 mk/kg/day; format: functional, Human alphaherpesvirus 1; procedure, shortened: as §1
MT4 = assay: Cellular toxic effect was determined in MT-4 cells; format: functional, cell-based; conditions: Homo sapiens
[7] = Inhibitory effect on HSV-1 induced mortality in NMRI mice upon (ip) administration at a dose of 250 mk/kg/day; format: functional, Human alphaherpesvirus 1; procedure, shortened: as §1
[8] = Inhibitory effect on HSV-1 induced mortality in NMRI mice upon (ip) administration at a dose of 150 mk/kg/day; format: functional, Human alphaherpesvirus 1; procedure, shortened: as §1
Vero [9] = assay: Maximum velocity constant of the rate of phosphorylation was determined n the presence of Vero cell thymidine kinase; format: functional, Chlorocebus sabaeus
[10] = Inhibitory effect on HSV-1 induced mortality in NMRI mice upon (ip) administration at a dose of 100 mk/kg/day; format: functional, Human alphaherpesvirus 1; procedure, shortened: as §1
Vero [11] = assay: Maximum velocity constant of the rate of phosphorylation was determined against Vero cell thymidine kinase; format: functional, Chlorocebus sabaeus

Row | SMILES | IC50 (CCRF-CEM) | IC50 [1] | IC50 [4] | IC50 [5] | Animal death [6] | Symptom initiation [6] | IC50 (MT4) | other results
1 | COC1=C(OC)/C(=C/COP(=O)(O)OC[C@H]2O[C@@H](n3cnc4c(N)ncnc43)[C@H](O)[C@@H]2OP(=O)(O)COCCn2cnc3ncnc(N)c32)OC1=O | > 300 µg/mL | 4.2 µg/mL (≈ 5.45 µM) | 4.9 µg/mL (≈ 6.36 µM) | 13 µg/mL (≈ 16.9 µM) | >21% | >21% | > 300 µg/mL | Ki (Adenosine deaminase): > 800 µM; Animal death [2]: >21%; Animal death [3]: >21%; Symptom initiation [3]: >21%
2 | COC1=C(OC)/C(=C/COP(=O)(O)COCCn2cnc3c(N)ncnc32)OC1=O | 280 µg/mL (≈ 634 µM) | 1 µg/mL (≈ 2.27 µM) | 1.4 µg/mL (≈ 3.17 µM) | 0.93 µg/mL (≈ 2.11 µM) | >21% | >21% | 265 µg/mL (≈ 600 µM) | Ki (Adenosine deaminase): > 800 µM; Animal death [2]: >21%; Symptom initiation [2]: >21%; Animal death [3]: >21%; Symptom initiation [3]: >21%
3 | Nc1nc2c(ncn2CCOCP(=O)(O)O)c(=O)[nH]1 [GS-438] | 12 µg/mL (≈ 41.5 µM) | 18 µg/mL (≈ 62.2 µM) | 16 µg/mL (≈ 55.3 µM) | 0.19 µg/mL (≈ 0.657 µM) | – | – | 16 µg/mL (≈ 55.3 µM) | –
4 | Nc1ncnc2ncn(CCOCP(=O)(O)O)c12 | > 300 µg/mL | 9.1 µg/mL (≈ 33.3 µM) | 7.8 µg/mL (≈ 28.6 µM) | 27 µg/mL (≈ 98.8 µM) | – | – | > 300 µg/mL | Animal death [7]: 20%; Symptom initiation [8]: 15%
5 | Nc1ncnc2c1ncn2COCCO | – | – | – | – | – | – | – | Relative Vmax (Vero [9]): <3
6 | Nc1ncnc2c1ncn2CCOCP(=O)(O)O [ADEFOVIR] | 285 µg/mL (≈ 1040 µM) | 3.8 µg/mL (≈ 13.9 µM) | 4.1 µg/mL (≈ 15 µM) | 2 µg/mL (≈ 7.32 µM) | – | – | 274 µg/mL (≈ 1000 µM) | Animal death [7]: >21%; Symptom initiation [7]: >21%; Animal death [8]: >21%; Animal death [10]: 17%
7 | Nc1ncnc2c1ncn2[C@@H]1O[C@H](COP(=O)(O)O)[C@@H](OP(=O)(O)COCCn2cnc3ncnc(N)c32)[C@H]1O | > 300 µg/mL | 6.4 µg/mL (≈ 10.6 µM) | 5.9 µg/mL (≈ 9.79 µM) | 17 µg/mL (≈ 28.2 µM) | >21% | >21% | 298 µg/mL (≈ 495 µM) | Animal death [2]: >21%; Symptom initiation [2]: 16%
8 | COC1=C(OC)/C(=C/COP(=O)(O)COCCn2cnc3c(O)nc(N)nc32)OC1=O | 13 µg/mL (≈ 28.4 µM) | 7.1 µg/mL (≈ 15.5 µM) | 6 µg/mL (≈ 13.1 µM) | 0.02 µg/mL (≈ 0.0437 µM) | – | – | 14 µg/mL (≈ 30.6 µM) | –
9 | Nc1nc2c(ncn2COCCO)c(=O)[nH]1 [ACYCLOVIR] | – | – | – | – | >21% | >21% | – | Animal death [3]: >21%
10 | Nc1ncnc2c1ncn2[C@@H]1O[C@H](CO)[C@@H](O)[C@@H]1O [VIDARABINE] | – | – | – | – | – | – | – | Relative Vmax (Vero [11]): <3
11 | Nc1ncnc2ncn(COCCO)c12 | – | – | – | – | – | – | – | Animal death [7]: >21%; Symptom initiation [7]: >21%; Animal death [8]: >21%; Relative Vmax (Vero [11]): <3
